From ChEMBL document CHEMBL1137744, “Parallel synthesis, molecular modelling and further structure-activity relationship studies of new acylthiocarbamates as potent non-nucleoside HIV-1 reverse transcriptase inhibitors” (Eur J Med Chem, 2009)

Tests used:
[1] = Selectivity index, ratio of CC50 for human MT4 cells to EC50 for HIV1 3B; format: toxicity, cell-based; details: read-out: Ratio CC50/EC50
Method in brief: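 Computed as CC50/EC50. Both come from MTT readings in MT-4 cells: CC50 is 50% viability loss in mock-infected cells, and EC50 is 50% protection from HIV-1-induced cytopathogenicity. Each is the mean of three experiments.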

[2] = Cytotoxicity against human MT4 cells by MTT assay; format: cell-based
Method in brief: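 Uninfected (mock-infected) MT-4 cells were exposed to compound and viability was read by MTT. CC50 is the concentration cutting viability by 50%. Values are means of three separate experiments, with triplicate samples varying by less than 10%.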

[3] = tested on: Human immunodeficiency virus 1; assay: Antiviral activity against HIV1 3B infected in human MT4 cells assessed as inhibition of virus-induced cytopathogenicity by MTT assay; format: functional, organism-based; details: Human immunodeficiency virus 1, 3B
Method in brief: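 MT-4 cells infected with HIV-1 and read by MTT viability. EC50 is the concentration giving 50% protection of cells from virus-induced cytopathogenicity. Values are means of three separate experiments, with variation among triplicate samples under 10%.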

Row | Compound | selectivity ratio [1] | CC50 [2] [µM] | EC50 [3] [µM]
1 | Cc1ccccc1C(=O)N(C(=S)OCCN1C(=O)c2ccccc2C1=O)c1ccc(Cl)cc1 | 525 | 21 | 0.04
2 | O=C1c2ccccc2C(=O)N1CCOC(=S)N(C(=O)c1ccc(C(F)(F)F)cc1)c1ccc(Cl)cc1 | 2000 | 10 | 0.005
3 | CCCCCOc1ccc(C(=O)N(C(=S)OCCN2C(=O)c3ccccc3C2=O)c2ccc(F)cc2)cc1 | > 11.8 | > 100 | 8.5
4 | Cc1ccc(N(C(=O)c2cc(F)cc(F)c2)C(=S)OCCN2C(=O)c3ccccc3C2=O)cc1 | 1080 | 54 | 0.05
5 | Cc1ccc2c(c1)C(=O)N(CCOC(=S)N(C(=O)c1cccs1)c1ccc(Cl)cc1)C2=O | > 5000 | > 100 | 0.02
6 | Cc1ccc(N(C(=O)c2ccc(Cl)c(Cl)c2)C(=S)OCCN2C(=O)c3ccccc3C2=O)cc1 | 340 | 17 | 0.05
7 | O=C1c2ccccc2C(=O)N1CCOC(=S)N(C(=O)c1cccs1)c1ccc(Cl)cc1 |  |  | 0.008
8 | Cc1ccc(N(C(=O)c2cccc(Cl)c2Cl)C(=S)OCCN2C(=O)c3ccccc3C2=O)cc1 | 175 | 35 | 0.2
9 | O=C1c2ccccc2C(=O)N1CCOC(=S)N(C(=O)c1ccccc1)c1ccc(Cl)cc1 |  |  | 0.1
10 | O=C1c2ccccc2C(=O)N1CCOC(=S)N(C(=O)c1c(F)cccc1F)c1ccc(Cl)cc1 | 1950 | 39 | 0.02
11 | O=C1c2ccccc2C(=O)N1CCOC(=S)N(C(=O)c1ccc(Cl)nc1)c1ccc(Cl)cc1 |  |  | 0.006
12 | O=C1c2ccccc2C(=O)N1CCOC(=S)N(C(=O)c1cccc([N+](=O)[O-])c1)c1c(Cl)cc(Cl)cc1Cl |  | 20 | > 20
13 | Cc1ccc(N(C(=O)c2ccccc2[N+](=O)[O-])C(=S)OCCN2C(=O)c3ccccc3C2=O)cc1 | 250 | 100 | 0.4
14 | O=C1c2ccccc2C(=O)N1CCOC(=S)N(C(=O)c1cccnc1Cl)c1ccc(Cl)cc1 |  |  | 0.005
15 | O=C1c2ccccc2C(=O)N1CCOC(=S)N(C(=O)c1cccc([N+](=O)[O-])c1)c1c(Cl)cccc1Cl | 3.4 | 58 | 17
16 | O=C1c2ccccc2C(=O)N1CCOC(=S)N(C(=O)c1cccc2ccccc12)c1ccc(Cl)cc1 | 200 | 6 | 0.03
17 | O=C1c2ccccc2C(=O)N1CCCOC(=S)N(C(=O)c1cccc([N+](=O)[O-])c1)c1ccc(Cl)cc1 | 1.8 | 53 | 29
18 | Cc1ccc(N(C(=O)c2c(Cl)cccc2Cl)C(=S)OCCN2C(=O)c3ccccc3C2=O)cc1 | 2.4 | 22 | 9
19 | Cc1ccc(C(=O)N(C(=S)OCCN2C(=O)c3ccccc3C2=O)c2ccc(C)cc2)cc1 | 4150 | 83 | 0.02
20 | Cc1ccc(N(C(=O)c2ccc(F)cc2F)C(=S)OCCN2C(=O)c3ccccc3C2=O)cc1 | 667 | 20 | 0.03
21 | Cc1ccc(N(C(=O)c2ccc(Cl)cc2Cl)C(=S)OCCN2C(=O)c3ccccc3C2=O)cc1 | 163 | 49 | 0.3
22 | O=C1c2ccccc2C(=O)N1CCOC(=S)N(C(=O)c1cc([N+](=O)[O-])ccc1Cl)c1ccc(Cl)cc1 | 643 | 45 | 0.07
23 | Cc1ccc(N(C(=O)c2cccc([N+](=O)[O-])c2)C(=S)OCCN2C(=O)c3ccccc3C2=O)cc1 | 5000 | 100 | 0.02

Row | Compound | selectivity ratio [1] | CC50 [2] [µM] | EC50 [3] [µM]
24 | O=C1c2ccccc2C(=O)N1CCOC(=S)N(C(=O)c1ccc(Cl)c([N+](=O)[O-])c1)c1ccccc1 | 146 | 51 | 0.35
25 | Cc1ccc(N(C(=O)c2ccccc2C)C(=S)OCCN2C(=O)c3ccccc3C2=O)cc1 | > 500 | > 100 | 0.2
26 | O=C1c2ccccc2C(=O)N1CCOC(=S)N(C(=O)c1ccc(Cl)c(Cl)c1)c1ccc(Cl)cc1 | 3890 | 35 | 0.009
27 | O=C1c2ccccc2C(=O)N1CCOC(=S)N(C(=O)c1ccc(Cl)cc1)c1ccc(Cl)cc1 |  |  | 0.025
28 | O=C1c2ccccc2C(=O)N1CCOC(=S)N(C(=O)c1ccccc1[N+](=O)[O-])c1ccc(Cl)cc1 | 300 | 21 | 0.07
29 | O=C1c2ccccc2C(=O)N1CCOC(=S)N(C(=O)c1ccco1)c1ccc(Cl)c(Cl)c1 | 145 | 100 | 0.69
30 | Cc1ccc(N(C(=O)c2ccc(Br)c(C)c2)C(=S)OCCN2C(=O)c3ccccc3C2=O)cc1 | > 2000 | > 100 | 0.05
31 | O=C1c2ccccc2C(=O)N1CCOC(=S)N(C(=O)c1ccc(Br)cc1)c1ccc(Br)cc1 | 2090 | 73 | 0.035
32 | O=C1c2ccccc2C(=O)N1CCOC(=S)N(C(=O)c1ccco1)c1ccc(Cl)cc1 |  |  | 0.007
33 | COc1cccc(OC)c1C(=O)N(C(=S)OCCN1C(=O)c2ccccc2C1=O)c1ccc(Cl)cc1 | 172 | 69 | 0.4
34 | Cc1ccc(N(C(=O)c2ccc([N+](=O)[O-])cc2)C(=S)OCCN2C(=O)c3ccccc3C2=O)cc1 | 1930 | 58 | 0.03
35 | O=C1c2ccccc2C(=O)N1CCOC(=S)N(C(=O)c1ccc([N+](=O)[O-])cc1Cl)c1ccc(Cl)cc1 | 2380 | 19 | 0.008
36 | O=C1c2ccccc2C(=O)N1CCOC(=S)N(C(=O)c1cc(F)cc(F)c1)c1ccc(Cl)cc1 | 8430 | 59 | 0.007
37 | Cc1ccc(N(C(=O)c2ccc([N+](=O)[O-])cc2Cl)C(=S)OCCN2C(=O)c3ccccc3C2=O)cc1 | 189 | 17 | 0.09
38 | O=C1c2ccccc2C(=O)N1CCOC(=S)N(C(=O)c1cccc([N+](=O)[O-])c1)c1ccc(Cl)cc1 | 12000 | 18 | 0.0015
39 | Cc1ccc(N(C(=O)c2cc(F)ccc2F)C(=S)OCCN2C(=O)c3ccccc3C2=O)cc1 | 1550 | 62 | 0.04
40 | COc1cccc(OC)c1C(=O)N(C(=S)OCCN1C(=O)c2ccccc2C1=O)c1ccc(C)cc1 | 1.6 | 36 | 22
41 | O=C1c2ccccc2C(=O)N1CCOC(=S)N(C(=O)c1ccco1)c1ccc(Cl)cc1Cl | > 38 | > 100 | 2.6
42 | O=C1c2ccccc2C(=O)N1CCOC(=S)N(C(=O)c1ccccc1)c1ccccc1 |  |  | 0.4
43 | O=C1c2ccccc2C(=O)N1COC(=S)N(C(=O)c1cccc([N+](=O)[O-])c1)c1ccc(Cl)cc1 |  | > 100 | > 100
44 | O=C1c2ccccc2C(=O)N1CCOC(=S)N(C(=O)c1ccco1)c1cccc(Cl)c1Cl |  | 100 | > 100
45 | O=C1c2ccccc2C(=O)N1CCOC(=S)N(C(=O)c1ccco1)c1cc(Cl)cc(Cl)c1 |  | > 100 | > 100
